NALP1 inh: blocks the NALP1 inflammasome reconstituted in yeast; S. cerevisiae NALP1/ASC/caspase-1 growth, X-gal OD620, 72 h; inhibition, % at 10 µM; 0.61% of 280,000 active; in the data active means inhibition mostly above about 24%, no sharp cut-off; inactive means mostly below about 32%
UCH37 DUB inh: human UCH37 deubiquitinating enzyme inhibition; Q9Y5K5; purified proteasome/UCH37, Ub-AMC cleavage fluorescence; inhibition, % (no concentration beside the values); 0.33% of 330,000 active; AID 588478;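 active means mean inhibition over replicate wells above about 20%, limit read from the data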
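system = Proteasome-associated human UCH37 deubiquitinase | amount = 0.15 nM proteasome as dispensed | medium = pH 7.4 Tris-HCl (50 mM) with ovalbumin, ATP-MgCl2, DTT | incubation = 30 min preincubation with enzyme, 25 min cleavage at room temperature | detection = AMC fluorescence 355/460 nm | read-out basis = percent inhibition | controls = no-proteasome and no-compound wells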
ATG4B inh: blocks human ATG4B protease cleavage of LC3 substrate; Q9Y4P1; ATG4B cleavage of LC3-PLA2, NBD-HPC fluorescence, 1 h; inhibition, % at 8.33 µM; 0.51% of 340,000 active; in the data active means inhibition above about 40%
Target sequence (Q9Y4P1 whole entry, looked up): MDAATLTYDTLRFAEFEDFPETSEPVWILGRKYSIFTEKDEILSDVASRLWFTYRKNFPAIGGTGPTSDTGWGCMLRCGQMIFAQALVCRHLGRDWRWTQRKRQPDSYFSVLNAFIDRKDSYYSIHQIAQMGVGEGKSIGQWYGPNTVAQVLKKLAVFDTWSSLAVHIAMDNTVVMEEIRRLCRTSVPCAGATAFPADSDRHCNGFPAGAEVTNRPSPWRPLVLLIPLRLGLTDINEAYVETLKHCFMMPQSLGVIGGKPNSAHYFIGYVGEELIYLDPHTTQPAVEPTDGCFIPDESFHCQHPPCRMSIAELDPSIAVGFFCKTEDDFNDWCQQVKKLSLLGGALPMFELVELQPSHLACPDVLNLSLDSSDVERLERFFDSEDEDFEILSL
ALR inh: inhibitors of human sulfhydryl oxidase ALR; P55789; purified ALR, DTT oxidation, H2O2 HRP-luminol luminescence; inhibition, % (concentration not given with the values); 3.8% of 290,000 active;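 active means mean replicate inhibition above about 79%, with every replicate also reaching it, limit read from the data; inconclusive means only one of the two criteria met; inactive means mean below limit and not every replicate reaching it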
Target sequence (P55789 whole entry, looked up): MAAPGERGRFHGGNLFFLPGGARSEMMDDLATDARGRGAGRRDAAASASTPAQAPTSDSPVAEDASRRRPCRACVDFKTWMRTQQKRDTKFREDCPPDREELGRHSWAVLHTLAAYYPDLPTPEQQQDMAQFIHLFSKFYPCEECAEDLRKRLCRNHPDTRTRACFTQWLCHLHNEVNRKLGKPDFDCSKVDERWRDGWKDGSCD
NLRP3 yeast inh: NALP3 inhibition in yeast | inhibition, % at 10 µM | 0.39% of 330,000 active | AID 2825 | Yeast reconstituted NLRP3/ASC/caspase-1, beta-gal luminescence, 24 h;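 active means inhibition of 50% or more; inactive means inhibition below 50%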
Calb FLC: affects C. albicans growth with fluconazole; C. albicans CaCi-2 + fluconazole, Alamar Blue growth, 48 h; growth inhibition, % (no concentration beside the values); AID 1979; 0.57% of 300,000 active;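 active means growth inhibition above about 58% in most replicates, limit read from the data, passing the limit was not always enough; inconclusive means exactly half the replicates above a set limit; inactive means most replicates below a set limit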;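 further: all wells also contain fluconazole at 8 µg/ml as a sub-toxic cotreatment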
ATG4B conf: confirmation of human ATG4B inhibitors; shares compounds with ATG4B inh; AID 504757; inhibition, % at 8.33 µM; 92% of 320 active; ATG4B protease fluorescent substrate cleavage assay; in the data active means inhibition above about 39%
PLA2 counter: counter-screen for ATG4B inhibitors: human phospholipase A2; inhibition, % at 8.33 µM; 66% of 1,600 active; purified PLA2, NBD-C6-HPC fluorescence, 45 min; shares compounds with ATG4B inh; in the data active means inhibition above about 50%
Target sequence (P04054 whole entry, looked up): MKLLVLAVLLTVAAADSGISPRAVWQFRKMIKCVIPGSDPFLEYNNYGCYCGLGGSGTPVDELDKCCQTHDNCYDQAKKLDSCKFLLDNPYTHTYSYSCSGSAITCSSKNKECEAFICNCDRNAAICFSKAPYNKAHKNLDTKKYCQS
Each line names hits and unclear results; the compound was inactive in the other large screens (follow-up assays come after a bar, where shown). The list is not random: actives were taken first. Their share in the collection is about 4.8%.

CC(O)CNc1nc2sc3c(c2c(=O)n1CCc1ccccc1)CCCCC3 (configuration not stated)	ATG4B inh 41 | PLA2 counter 55
CC(Sc1ccc(Cl)cc1)C(=O)Nc1ccccc1-c1ccccc1 (configuration not stated)	ATG4B inh 50 (no result: ALR inh, NLRP3 yeast inh) | ATG4B conf 71 | PLA2 counter inactive
CC(C)(C)C(=O)CSc1ncnc2sc3c(c12)CCC3	Calb FLC inconclusive (no result: ATG4B inh) | PLA2 counter inactive
Cc1[nH]c2ccccc2c1-c1csc(NC(=O)CN2CCOCC2)n1	none
CN(C)Cc1c(C(=O)NN=Cc2cccc3ccccc23)nnn1-c1nonc1N	none (no result: NALP1 inh, ATG4B inh, ALR inh, NLRP3 yeast inh, Calb FLC)
NC(=O)C1CCN(c2nc(-c3cc4ccccc4o3)cs2)CC1	ATG4B inh 45.3 (no result: NALP1 inh, Calb FLC) | PLA2 counter inactive
COc1cccc(/C=C2\SC(=O)NC2=O)c1OCc1ccc(C(=O)O)cc1	none
O=C(O)c1cc(N/N=C2/CC(c3ccccc3)Oc3ccccc32)ccc1Cl (configuration not stated)	ATG4B inh 49, ALR inh 98 (no result: UCH37 DUB inh) | ATG4B conf 59 | PLA2 counter inactive
S=c1[nH]nc(C2CCCCC2)n1N=Cc1ccc(Cl)cc1	none (no result: NALP1 inh, ATG4B inh, ALR inh, NLRP3 yeast inh, Calb FLC)
CC(=O)c1sc(NN=Cc2ccc(Br)cc2)nc1C	none (no result: NALP1 inh, ATG4B inh, ALR inh, NLRP3 yeast inh, Calb FLC)
CC(=NNC(=S)Nc1cccc(C)c1)c1cccc([N+](=O)[O-])c1	none (no result: NALP1 inh, ATG4B inh, ALR inh, NLRP3 yeast inh, Calb FLC)
S=C(NCCC(c1ccccc1)c1ccccc1)Nc1cccc(Cl)c1	ATG4B inh 46 | PLA2 counter 70
O=C(NCc1ccccc1Cl)c1ccccc1Oc1ccccc1	ATG4B inh 53 | PLA2 counter inactive
CCCC(=O)NC(c1ccc(OC)c(OC)c1)c1cc(Cl)c2cccnc2c1O (configuration not stated)	none
Cc1c(Cl)cccc1NC(=S)NN=Cc1ccccc1Cl	none (no result: NALP1 inh, ATG4B inh, ALR inh, NLRP3 yeast inh, Calb FLC)
N#Cc1c(-c2ccccc2)cc(-c2ccccc2)nc1SCCC(=O)O	ATG4B inh 50.7 (no result: ALR inh) | PLA2 counter 67.8
CON=C(CS(=O)(=O)Cc1ccc(OC)cc1)c1ccc(Cl)cc1	none (no result: NALP1 inh, ATG4B inh, ALR inh, NLRP3 yeast inh, Calb FLC)
O=[N+]([O-])c1ccc(NC(=S)NCc2ccc(F)cc2)cc1	ATG4B inh 57 (no result: UCH37 DUB inh) | PLA2 counter 68
O=C(O)c1ccc(NC2=C/C(=N/S(=O)(=O)c3ccccc3)c3ccccc3C2=O)cc1	ATG4B inh 43 (no result: UCH37 DUB inh, ALR inh, Calb FLC) | ATG4B conf 61 | PLA2 counter inactive
CCc1n[nH]c(=S)n1N=Cc1cc(Br)c(OC)cc1OC	none (no result: NALP1 inh, ATG4B inh, ALR inh, NLRP3 yeast inh, Calb FLC)
CCN(CC)C(=S)Nc1ccc([N+](=O)[O-])cc1	ATG4B inh 58 | PLA2 counter inactive
Cc1ccc(NC(=O)CCC(=O)NN=Cc2cccnc2)cc1	none (no result: NALP1 inh, ATG4B inh, ALR inh, NLRP3 yeast inh, Calb FLC)
COc1ccc(-c2cc(-c3ccc(O)cc3)nc(N)c2C#N)cc1	none
S=C(NCc1ccccc1)Nc1ccc(Oc2ccccc2)cc1	ATG4B inh 57 | PLA2 counter 67
CCOC(=O)c1c(CC(C)C)csc1N=CC1=C(O)CCCC1=O	none (no result: NALP1 inh, ATG4B inh, ALR inh, NLRP3 yeast inh, Calb FLC)
O=[N+]([O-])c1ccc(Cl)c(C2Nc3cccc4cccc(c34)N2)c1	ATG4B inh 54 | PLA2 counter 71
C/C(=N/Nc1ccc([N+](=O)[O-])cc1)c1c[nH]c2ccccc12	ATG4B inh 46 (no result: UCH37 DUB inh) | PLA2 counter inactive
CC(=NNC(=O)c1ccc2ccccc2c1)c1cccs1	none (no result: NALP1 inh, ATG4B inh, ALR inh, NLRP3 yeast inh, Calb FLC)
O=C(NN=Cc1ccc(Cl)s1)C(O)c1ccccc1 (configuration not stated)	none (no result: NALP1 inh, ATG4B inh, ALR inh, NLRP3 yeast inh, Calb FLC)
COC(=O)c1ccc(C=NNC(=O)C(=O)N2CCCCCC2)cc1	none (no result: NALP1 inh, ATG4B inh, ALR inh, NLRP3 yeast inh, Calb FLC)
Cc1ccc(-c2nc(NN=Cc3cccc([N+](=O)[O-])c3)c3ccccc3n2)cc1	none (no result: NALP1 inh, ATG4B inh, ALR inh, NLRP3 yeast inh, Calb FLC)
Fc1ccc(CNC(=S)Nc2cccc(Cl)c2)cc1	ATG4B inh 61 (no result: ALR inh) | PLA2 counter 67
C=CCN1C(=O)C(Cc2ccccc2Cl)SC1=Nc1ccc(C(=O)O)cc1 (configuration not stated)	ATG4B inh 55 | PLA2 counter 59
C=CCn1c(-c2ccccc2)c[nH]c1=S	none
COc1cc(C(N)=O)cc(Br)c1OCc1ccccc1	ATG4B inh 69.6 | PLA2 counter 71.4
O=C(NN=Cc1ccc(F)cc1)c1ccc(-n2cnnn2)cc1	none (no result: NALP1 inh, ATG4B inh, ALR inh, NLRP3 yeast inh, Calb FLC)
O=C(NCc1ccccc1Cl)c1ccccc1CCc1ccccc1	none
O=C(NCc1ccccc1Cl)c1cccc(NC(=O)c2ccccc2)c1	ATG4B inh 48 | PLA2 counter 53
CN1c2ccccc2C(C)(C)C12C=Nc1c(ccc3ccccc13)O2 (configuration not stated)	none
O=C(ON=Cc1ccc(Cl)cc1)C1CCCCC1	none (no result: NALP1 inh, ATG4B inh, ALR inh, NLRP3 yeast inh, Calb FLC)
CCOc1cc([N+](=O)[O-])cc(C=NNC(=O)c2c(-c3ccccc3)noc2C)c1O	none (no result: NALP1 inh, ATG4B inh, ALR inh, NLRP3 yeast inh, Calb FLC)
CN(Cc1ccc(F)cc1)C(=O)COc1ccccc1-c1ccccc1	ATG4B inh 48 | PLA2 counter inactive
CCCOc1c(Br)cc(C(N)=O)cc1OCC	ATG4B inh 41.9 (no result: ALR inh) | PLA2 counter 56.1
Cc1ccsc1C=NN1CCN(c2ccccc2)CC1	none (no result: NALP1 inh, ATG4B inh, ALR inh, NLRP3 yeast inh, Calb FLC)
O=C(Cc1ccccc1)Nc1ccc(N2CCCCC2)cc1	none
Cc1ccccc1CSc1nnc(NC(=O)C2COc3ccccc3O2)s1 (configuration not stated)	ATG4B inh 49 | PLA2 counter 61
Cc1ccc(C(=O)NN=Cc2ccc([N+](=O)[O-])s2)cn1	none (no result: NALP1 inh, ATG4B inh, ALR inh, NLRP3 yeast inh, Calb FLC)
Cn1c(/C(C#N)=C/c2ccncc2)nc2ccccc21	none (no result: Calb FLC)
COc1ccc([C@H]2CC(=O)C=C(c3ccccc3-c3ccccc3)C2)cc1	ATG4B inh 42 (no result: NALP1 inh, Calb FLC) | PLA2 counter 58
O=C(/C=C/c1ccccc1O)c1ccc(Cl)cc1	ATG4B inh 69 | PLA2 counter 88
O=C1N/C(=N/NC(=O)c2cccc3ccccc23)S/C1=C\c1ccccc1OCc1ccccc1	ATG4B inh 91.4 (no result: ALR inh, NLRP3 yeast inh, Calb FLC) | PLA2 counter 91.1

Screening results as filed in PubChem BioAssay.
